Source: PubChem BioAssay
hERG rescue: shields human hERG channel from block by proarrhythmic agents; 310,000 compounds, 0.51% hits; activation (rescue from dofetilide block), less the hit threshold, % at 10 µM; AID 1511; CHO-hERG, FluxOR thallium flux, dofetilide IC70 present; Q12809;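 active = activation above the mean of controls blocked by dofetilide plus 5 SD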;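 also: thallium influx through hERG after potassium depolarization seen as dye fluorescence rise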
KCNK9 inh: inhibitors of human KCNK9 two-pore domain potassium channel. B-score at 10 µM. HEK293 KCNK9, FluxOR thallium flux fluorescence; active compounds read low. 310,000 compounds, 1.2% hits. Q9NPC2. AID 488922;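 active = ratio B-score over 3 SD below the library mean, with starting fluorescence within 5 SD of its mean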;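 also: negative B-score means less thallium flux so channel inhibition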
KCNQ1 block: human KCNQ1 channel inhibition | B-score at 10 µM | CHO-K1 KCNQ1, FluxOR thallium flux fluorescence; active compounds read high | P51787 | AID 2642 | 310,000 compounds, 1.3% hits;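 active = compounds whose thallium flux B-score, printed positive for inhibition, exceeds three library SD while starting fluorescence stays within three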;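 also: channel opened by potassium depolarization with thallium stimulus after 20 min compound exposure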
KCNQ1 act: human KCNQ1 channel potentiation or activation. 310,000 compounds, 0.35% hits. AID 2648. P51787. CHO-K1 KCNQ1, thallium flux FluxOR fluorescence; active compounds read high. B-score at 10 µM;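 active = fluorescence ratio B-score, a plate-corrected score, at least three library SD, with initial intensity B-score within 5 SD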
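Test system: CHO-K1 cells stably expressing KCNQ1 / Medium: assay buffer / Also added: depolarizing K+/Tl+ stimulus, K2SO4 and Tl2SO4 each 12.5 mM in 5x stock / Incubation: 90 min dye loading and 20 min compound exposure, both at room temperature / Signal: thallium influx via FluxOR fluorescence, kinetic imaging / Evaluation: B score of baseline-normalized fluorescence ratio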
KCNK3 block: human KCNK3 channel inhibition, primary screen. O14649. CHO-KCNK3 thallium flux, FluxOR fluorescence; active compounds read low. B-score at 10 µM. 340,000 compounds, 0.84% hits. AID 602410;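 active = B-score under library mean minus 4 SD, starting fluorescence ratio at most library mean plus 5 SD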;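 also: more negative B-score means stronger inhibition of thallium flux through KCNK3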
KCNK9 inh conf: confirmation of human KCNK9 potassium channel inhibitors; 4,900 compounds, 43% hits; inhibition, % at 10 µM; HEK293 KCNK9 cells, FluxOR thallium flux fluorescence; shares compounds with KCNK9 inh;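 active = thallium signal inhibited by more than 5 SD of the compound-free buffer control wells, on both duplicate plates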
Kir21 sel: tests whether KCNK9 modulators also affect mouse Kir2.1; shares compounds with KCNK9 inh; Kir2.1 cells, FluxOR thallium flux fluorescence; inhibition, % at 10 µM; 4,900 compounds, 4% hits;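 active = thallium signal drop more than 5 SD beyond the mean of the no-compound control wells, seen in both duplicate plates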;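 also: signal is fluorescence rise after thallium addition divided by baseline fluorescence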
Target sequence (P35561 whole entry, looked up): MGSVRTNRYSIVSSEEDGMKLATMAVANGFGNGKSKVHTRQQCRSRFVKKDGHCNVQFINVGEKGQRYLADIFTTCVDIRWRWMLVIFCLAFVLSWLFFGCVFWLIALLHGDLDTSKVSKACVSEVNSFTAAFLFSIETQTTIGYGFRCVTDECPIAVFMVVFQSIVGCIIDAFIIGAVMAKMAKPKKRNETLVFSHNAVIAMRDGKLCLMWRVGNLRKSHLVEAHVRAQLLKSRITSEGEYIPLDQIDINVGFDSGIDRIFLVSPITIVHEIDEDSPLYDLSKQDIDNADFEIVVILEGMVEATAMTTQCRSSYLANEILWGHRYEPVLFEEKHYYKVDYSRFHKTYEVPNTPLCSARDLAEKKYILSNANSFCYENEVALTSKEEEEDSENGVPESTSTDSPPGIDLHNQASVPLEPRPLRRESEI
HEK293 Tl ctr: second check of KCNK9 modulator effects in non-induced HEK293 cells; shares compounds with KCNK9 inh; FluxOR thallium flux; inhibition, % at 10 µM; 4,900 compounds, 40% hits; AID 492997;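 active = thallium signal drop beyond 5 SD of the untreated control mean, on both duplicate plates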
Hits are given with their value; i = inactive; nt = no result shown. Only some compounds are listed: those with a hit (about 3.1% of all), similar ones and a draw of the others.

SMILES | hERG rescue | KCNK9 inh | KCNQ1 block | KCNQ1 act | KCNK3 block | KCNK9 inh conf | Kir21 sel | HEK293 Tl ctr
CCC(=O)Nc1cccc(C2=NN(c3ccccc3)C(c3ccc(OC)cc3)C2)c1 (stereo not drawn) | i | -13.4 | i | i | i | 51.5% | i | 39.5%
CSc1ccc(C(=O)C2CCCN(C(=O)c3nonc3C)C2)cc1 (stereo not drawn) | i | i | i | i | i | i | i | i
Cc1ccccc1OCc1nnc2n1CC(C)S2 (stereo not drawn) | i | i | i | i | i | nt | nt | nt
COc1ccc(C(c2nnnn2C(C)(C)C)N2CCN(C(=O)c3ccco3)CC2)cc1 (stereo not drawn) | i | i | i | i | i | nt | nt | nt
Cn1c(COc2ccccc2)nnc1SCC(=O)Nc1nnc(C2CC2)s1 | nt | nt | nt | nt | i | nt | nt | nt
CCN1C[C@@H]2[C@@H]3C(=O)N(Cc4ccccc4)C(=O)[C@@H]3[C@](CC)(C(=O)OC)N2C1=NCc1ccccc1 | nt | nt | nt | nt | i | nt | nt | nt
O=c1c2c3c(sc2n(CCN2CCCCC2)c(=O)n1Cc1ccco1)CCCCC3 | i | i | i | i | i | i | i | i
Brc1ccc(-c2noc(COc3ccc4c(c3)CCC4)n2)o1 | i | i | i | i | i | i | i | i
COc1cc(C2Nc3ccccc3C(=O)N2c2ccc(Cl)cc2)c(Cl)cc1OCC(=O)O (stereo not drawn) | i | i | i | i | i | nt | nt | nt
COc1ccccc1/C=C(/C(=O)OCC(=O)Nc1ccccc1C(C)C)c1ccccc1 | i | -9.5 | i | i | i | 51% | i | 39%
O=C(NCc1ccccc1)C1=C[C@H](C2CCCCC2)C[C@H](OCc2ccc(CO)cc2)O1 | i | i | i | i | i | i | i | i
CCOC(=O)c1sc(-c2ccccc2)cc1NC(=O)Nc1ccccc1 | i | i | i | i | i | i | i | i
O=C(Cn1cc2c(n1)CCCC2)Nc1cc(-c2cccc(Cl)c2)no1 | i | -15.4 | i | i | i | 59.5% | i | i
O=C(N/N=C/c1cc([N+](=O)[O-])cc(Br)c1O)C12CC3CCC(CC(C3)C1)C2 | i | i | i | 25 | i | i | i | i
O=C(NCCN1CCOCC1)c1ccc2c(c1)N(Cc1ccccc1F)C(=O)c1ccccc1S2 | i | i | i | i | i | nt | nt | nt
COC(=O)c1cc2occc2n1Cc1nc(-c2cccc(Cl)c2)oc1C | i | -9.33 | i | i | i | i | i | 24.5%
COc1cccc(C(=O)NCc2ccc(N3CCN(C(=O)OC(C)(C)C)CC3)cc2)c1 | i | i | i | i | i | nt | nt | nt
Cc1ccc(Cl)cc1N1CCN(CC(O)COCc2ccco2)CC1 (stereo not drawn) | i | i | i | i | i | i | i | i
O=C(Nc1ccccc1)C1=C[C@H](C2CC2)C[C@H](OCCCCO)O1 | i | i | i | i | i | nt | nt | nt
CCCCCc1ccc(OCCOCCn2c[n+](C)c3ccccc32)c(CCCCC)c1 | i | -8.4 | 7 | i | i | 53% | 61% | i
O=C1C(Cc2ccccc2)Nc2ncnc(N3CCc4ccccc4C3)c2N1Cc1ccc(Cl)cc1 (stereo not drawn) | i | -10 | i | i | i | 46% | i | 36%
COc1ccccc1NC(=S)N(C(C)C)C(C)c1ccccn1 (stereo not drawn) | i | i | i | i | i | nt | nt | nt
CCOC(=O)C1CCN(CCCSc2ccc(C)cc2)CC1 | i | i | i | i | i | i | i | i
CCOC(=O)C1CCN(Cc2cccc(OCc3ccccc3)c2)CC1 | i | i | i | i | i | nt | nt | nt
CCOC(=O)c1cccnc1SCC(=O)N(CC)c1cccc(C)c1 | i | i | i | i | i | i | i | i
SMILES | hERG rescue | KCNK9 inh | KCNQ1 block | KCNQ1 act | KCNK3 block | KCNK9 inh conf | Kir21 sel | HEK293 Tl ctr
c1ccc(-c2nc(-c3nccc4ccccc34)oc2-c2ccccc2)cc1 | i | i | i | i | i | i | i | i
CCCCCCCCC[n+]1cccc2c3ccccc3ccc21 | i | -17.4 | i | i | i | 70.5% | 89.5% | 30.0%
CCOC(=O)c1c(C)[nH]c(C(=O)COC(=O)C2(C)CC2(Cl)Cl)c1C (stereo not drawn) | i | -17 | i | i | i | i | i | i
O=C(NCCc1nnc2ccc(NCc3ccc(Cl)cc3)nn12)c1ccccc1 | i | i | i | i | i | nt | nt | nt
CC(=O)NN1C(=O)c2ccc3c4c(ccc(c24)C1=O)C(=O)N(NC(C)=O)C3=O | i | i | i | i | i | nt | nt | nt
Cc1cnc(C(=O)N2CCc3c([nH]c4ccccc34)C2c2ccc(F)cc2)cn1 (stereo not drawn) | i | i | i | i | i | nt | nt | nt
O=C(/C=C/c1ccccc1Cl)N(Cc1ccc(Cl)cc1)C1CCS(=O)(=O)C1 (stereo not drawn) | i | -8.2 | i | i | i | 55.0% | i | 35.5%
O=C(CN1C(=O)S/C(=C\c2cccc(Cl)c2)C1=O)NCCCn1ccnc1 | i | i | i | i | i | i | i | i
O=C1C(=O)c2c(C(=O)c3ccccc3)coc2-c2ccccc21 | i | -15 | 7 | i | i | 60% | i | 38%
Cc1cc(C)c(OCCCNCc2ccccc2)c(Br)c1 | i | i | i | i | i | nt | nt | nt
CC1CCc2c(sc(NS(=O)(=O)c3ccccc3)c2C(=O)OC(C)C)C1 (stereo not drawn) | i | i | i | 26 | i | i | i | i
Cc1ccc(N2C(=O)C3NN=C(C(=O)OCc4ccccc4)C3C2=O)c(C)c1 (stereo not drawn) | i | i | i | i | i | nt | nt | nt
O=C(CC(Nc1ccccc1)c1ccc(F)cc1)c1ccccc1 (stereo not drawn) | i | -9.72 | i | i | i | 60.0% | i | 42.5%
COc1ccc(OC)c(NC(=O)c2cc(OC(C)=O)cc(C(=O)Nc3cc(OC)ccc3OC)c2)c1 | i | -9.5 | i | i | i | 49% | i | i
CN(Cc1ccccc1F)Cc1cc(=O)oc2cc(O)c(Cl)cc12 | i | i | i | i | i | nt | nt | nt
Cc1ccc(S(=O)(=O)N2CCN(C(=O)c3ccc(N4CCC(C)CC4)c([N+](=O)[O-])c3)CC2)cc1 | nt | nt | nt | nt | i | nt | nt | nt
NC(=O)CC(NC(=O)c1ccc(Br)cc1)c1ccc(N2CCCCCCC2)c([N+](=O)[O-])c1 (stereo not drawn) | i | -10 | i | i | i | 30% | i | 42%
Cn1c(CNC(=O)c2cccs2)nnc1SCC(=O)Nc1ccccc1 | i | i | i | i | i | nt | nt | nt
Cc1ccccc1N1CCN(CCCN2C(=O)CC(=C(c3ccccc3)c3ccccc3)C2=O)CC1 | i | i | i | i | i | i | i | i
COc1ccc(CN(C)Cc2cc(=O)oc3cc(C)c(C(C)C)cc23)cc1OC | i | i | i | i | i | nt | nt | nt
Cc1ccc(SCc2c(-c3ccccc3)nn(C)c2Cl)cc1 | i | -8.5 | 6 | i | i | 42% | 34% | 47%
Cc1cc2nc(CSc3ccc(Cl)cc3)cc(=O)n2[nH]1 | i | i | i | i | i | nt | nt | nt
CCOC(=O)c1sc(=NC(=O)c2cccc(Br)c2)n(C)c1C | i | i | i | i | i | nt | nt | nt
